Test results reported in PMC10925177 (bioRxiv, 2024).

Legend:
G9a mRNA = assay: RT-qPCR of G9a mRNA in H1299 cells; assay type: cell-based; details: 3 μM, 24 h, normalized to DMSO
Method in brief: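 H1299 cells were treated with DMSO or test compound at 3 μM for 24 h. Total RNA was extracted and reverse-transcribed to cDNA. qPCR used gene-specific primers for G9a and GLP, and a GAPDH primer set was included.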

EZH2 [1] = target: T1, EZH2 (Homo sapiens, UniProt Q15910); assay: Radioactive methyltransferase assay, EZH2; assay type: biochemical; details: 10 μM compound
Target sequence in this assay (Q15910 whole entry): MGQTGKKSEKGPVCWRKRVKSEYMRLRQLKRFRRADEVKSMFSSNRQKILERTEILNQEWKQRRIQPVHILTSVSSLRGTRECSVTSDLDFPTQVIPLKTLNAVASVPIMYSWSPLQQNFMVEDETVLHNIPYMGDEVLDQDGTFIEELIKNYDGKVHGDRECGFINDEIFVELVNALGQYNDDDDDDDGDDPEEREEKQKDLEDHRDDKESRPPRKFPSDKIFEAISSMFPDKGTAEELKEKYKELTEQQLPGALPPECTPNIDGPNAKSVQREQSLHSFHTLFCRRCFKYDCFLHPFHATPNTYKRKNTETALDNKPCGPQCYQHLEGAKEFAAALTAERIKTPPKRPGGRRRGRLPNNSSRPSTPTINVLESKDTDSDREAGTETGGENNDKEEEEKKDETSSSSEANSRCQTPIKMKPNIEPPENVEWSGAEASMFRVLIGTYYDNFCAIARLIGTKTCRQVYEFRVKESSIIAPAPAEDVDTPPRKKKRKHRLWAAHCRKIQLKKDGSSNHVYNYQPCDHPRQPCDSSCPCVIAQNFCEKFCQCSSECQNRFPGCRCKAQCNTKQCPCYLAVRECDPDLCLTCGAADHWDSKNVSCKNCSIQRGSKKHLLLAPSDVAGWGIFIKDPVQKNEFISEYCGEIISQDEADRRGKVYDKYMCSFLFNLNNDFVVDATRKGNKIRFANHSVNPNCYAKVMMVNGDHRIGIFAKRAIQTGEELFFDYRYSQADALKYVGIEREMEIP
Target sequence in this assay (O75530 whole entry partner): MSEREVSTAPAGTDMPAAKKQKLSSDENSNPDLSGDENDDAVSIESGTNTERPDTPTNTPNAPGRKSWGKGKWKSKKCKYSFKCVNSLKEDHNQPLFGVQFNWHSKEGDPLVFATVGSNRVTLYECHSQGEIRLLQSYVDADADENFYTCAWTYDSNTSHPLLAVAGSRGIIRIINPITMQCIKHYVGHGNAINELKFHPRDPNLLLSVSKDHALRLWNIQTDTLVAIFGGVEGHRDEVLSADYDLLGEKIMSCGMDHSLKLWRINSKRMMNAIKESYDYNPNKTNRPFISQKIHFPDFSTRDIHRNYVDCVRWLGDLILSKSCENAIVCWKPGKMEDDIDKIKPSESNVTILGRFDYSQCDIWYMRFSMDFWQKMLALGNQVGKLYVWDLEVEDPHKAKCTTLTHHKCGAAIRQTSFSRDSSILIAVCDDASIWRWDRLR
Target sequence in this assay (Q15022 whole entry partner): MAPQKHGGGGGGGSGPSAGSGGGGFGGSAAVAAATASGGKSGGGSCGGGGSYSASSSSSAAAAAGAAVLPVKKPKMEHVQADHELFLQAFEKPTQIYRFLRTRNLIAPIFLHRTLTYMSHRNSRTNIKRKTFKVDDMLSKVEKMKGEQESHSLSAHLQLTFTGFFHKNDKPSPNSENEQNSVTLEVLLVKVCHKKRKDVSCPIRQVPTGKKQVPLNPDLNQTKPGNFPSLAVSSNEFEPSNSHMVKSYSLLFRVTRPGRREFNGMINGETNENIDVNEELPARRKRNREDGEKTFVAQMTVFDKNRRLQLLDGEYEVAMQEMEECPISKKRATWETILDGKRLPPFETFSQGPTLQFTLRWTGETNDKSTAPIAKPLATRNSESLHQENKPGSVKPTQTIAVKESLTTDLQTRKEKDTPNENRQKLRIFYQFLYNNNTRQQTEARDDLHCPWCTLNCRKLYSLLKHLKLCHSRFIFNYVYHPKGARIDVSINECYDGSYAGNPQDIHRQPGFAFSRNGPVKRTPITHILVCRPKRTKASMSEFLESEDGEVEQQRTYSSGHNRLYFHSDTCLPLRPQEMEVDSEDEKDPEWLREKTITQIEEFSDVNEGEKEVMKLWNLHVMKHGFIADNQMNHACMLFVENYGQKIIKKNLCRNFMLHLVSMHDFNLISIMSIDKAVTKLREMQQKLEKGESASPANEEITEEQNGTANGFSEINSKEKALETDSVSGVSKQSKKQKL
Target sequence in this assay (Q09028 whole entry partner): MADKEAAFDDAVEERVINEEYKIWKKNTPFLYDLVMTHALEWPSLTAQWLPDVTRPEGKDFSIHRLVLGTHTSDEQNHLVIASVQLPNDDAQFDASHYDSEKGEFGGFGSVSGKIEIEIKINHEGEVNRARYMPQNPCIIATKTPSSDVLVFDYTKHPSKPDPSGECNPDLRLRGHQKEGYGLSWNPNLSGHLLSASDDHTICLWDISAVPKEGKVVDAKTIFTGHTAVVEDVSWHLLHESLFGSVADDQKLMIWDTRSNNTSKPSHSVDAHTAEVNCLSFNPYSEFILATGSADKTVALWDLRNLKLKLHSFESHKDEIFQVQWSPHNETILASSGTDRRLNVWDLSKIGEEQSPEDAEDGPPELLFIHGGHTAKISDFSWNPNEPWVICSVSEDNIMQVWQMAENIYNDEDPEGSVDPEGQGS
Target sequence in this assay (Q6ZN18 whole entry partner): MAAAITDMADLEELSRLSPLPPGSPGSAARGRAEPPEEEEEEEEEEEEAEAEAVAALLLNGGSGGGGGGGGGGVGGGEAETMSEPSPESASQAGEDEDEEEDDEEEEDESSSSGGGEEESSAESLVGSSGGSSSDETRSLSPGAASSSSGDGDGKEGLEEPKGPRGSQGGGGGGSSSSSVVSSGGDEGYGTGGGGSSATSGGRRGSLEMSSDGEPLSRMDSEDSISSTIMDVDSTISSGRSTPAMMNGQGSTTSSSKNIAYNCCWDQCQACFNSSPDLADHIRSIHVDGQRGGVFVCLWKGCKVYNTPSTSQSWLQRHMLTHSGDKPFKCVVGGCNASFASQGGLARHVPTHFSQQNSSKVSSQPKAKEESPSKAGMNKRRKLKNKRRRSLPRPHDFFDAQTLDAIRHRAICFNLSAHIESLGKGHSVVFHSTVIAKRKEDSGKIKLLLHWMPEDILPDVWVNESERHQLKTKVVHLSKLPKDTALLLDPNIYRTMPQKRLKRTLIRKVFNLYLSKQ

SET7/9 = target: T2, SET7/9 (Homo sapiens, UniProt Q8WTS6); assay: Radioactive methyltransferase assay, SET7/9; assay type: biochemical; details: 10 μM compound
T2 sequence (Q8WTS6 1-366): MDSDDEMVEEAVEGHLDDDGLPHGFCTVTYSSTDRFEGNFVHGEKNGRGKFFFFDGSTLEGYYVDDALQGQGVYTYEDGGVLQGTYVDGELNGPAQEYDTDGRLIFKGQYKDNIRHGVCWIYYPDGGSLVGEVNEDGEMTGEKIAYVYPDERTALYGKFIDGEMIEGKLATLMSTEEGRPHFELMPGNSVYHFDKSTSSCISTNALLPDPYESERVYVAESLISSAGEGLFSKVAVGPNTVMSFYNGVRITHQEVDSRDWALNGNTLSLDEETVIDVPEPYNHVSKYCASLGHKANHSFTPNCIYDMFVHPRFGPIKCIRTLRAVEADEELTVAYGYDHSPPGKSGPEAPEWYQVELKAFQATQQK
Method in brief: (§1)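 The selectivity screen covered 21 protein methyltransferases in radioisotope-based MT HotSpot methyltransferase assays run by a contract laboratory. Test compound was at 10 μM. Each assay was run in duplicate and reported as mean ± SD of the two replicates.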

EZH2 [2] = target: T1, EZH2; assay: Western blot of EZH2 protein level in 22Rv1 cells; assay type: cell-based; details: indicated concentration, 24 h, WB
Target sequence in this assay (Q15910 whole entry): as the sequence (Q15910 whole entry) above

PNT2 cells = assay: Cell viability assay; assay type: cell-based, human; details: 5 days, WST-8 (CCK-8)
Method in brief: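 PNT2 cells were grown at 37 °C in 5% CO2 and treated with serial dilutions of the test compound. The general protocol gives a treatment span of 5–8 days. Viability was measured by CCK-8 (WST-8) absorbance at 450 nm, with 690 nm as reference. IC50 was calculated by curve fitting.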

PRMT7 = target: T3, PRMT7 (Homo sapiens, UniProt Q9NVM4); assay: Radioactive methyltransferase assay, PRMT7; assay type: biochemical; details: 10 μM compound
T3 sequence (Q9NVM4 1-692): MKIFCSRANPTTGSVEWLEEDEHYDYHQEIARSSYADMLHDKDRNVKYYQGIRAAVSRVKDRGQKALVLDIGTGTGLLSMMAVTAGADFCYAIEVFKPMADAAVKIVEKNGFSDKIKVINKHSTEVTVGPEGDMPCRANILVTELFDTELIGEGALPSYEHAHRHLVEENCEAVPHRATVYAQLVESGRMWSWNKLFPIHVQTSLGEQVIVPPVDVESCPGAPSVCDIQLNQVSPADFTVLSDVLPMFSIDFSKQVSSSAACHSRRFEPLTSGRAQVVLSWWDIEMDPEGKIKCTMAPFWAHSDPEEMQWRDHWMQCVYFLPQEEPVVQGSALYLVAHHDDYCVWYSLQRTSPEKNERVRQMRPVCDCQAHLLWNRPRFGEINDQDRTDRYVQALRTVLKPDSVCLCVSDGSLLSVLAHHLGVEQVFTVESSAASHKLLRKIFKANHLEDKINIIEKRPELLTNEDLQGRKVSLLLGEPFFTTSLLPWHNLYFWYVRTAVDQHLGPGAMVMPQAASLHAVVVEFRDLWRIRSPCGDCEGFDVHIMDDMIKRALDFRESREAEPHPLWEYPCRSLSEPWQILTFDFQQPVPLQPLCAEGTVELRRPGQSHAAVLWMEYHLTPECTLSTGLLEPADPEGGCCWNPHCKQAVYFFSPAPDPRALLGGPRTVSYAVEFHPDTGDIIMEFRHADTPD
Method in brief: as §1

22Rv1 cells = assay: Clonogenicity assay in 22Rv1 cells; assay type: cell-based; details: 8 days treatment, crystal violet
Method in brief: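 22Rv1 cells were seeded at 50,000 per well in 6-well plates. They were treated continuously with the test compound at the indicated concentrations for 8 days, then stained with 0.5% crystal violet. Three independent biological experiments were run.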

[3] = Mouse PK study, single IP administration; assay type: in vivo; details: C57BL/6 mice

What does the source list for `COc1cc2c(NC3CCN(CCCC(=O)NCCCCCCCCCCCC(=O)N[C@H](C(=O)N4C[C@H](O)C[C@H]4C(=O)NCc4ccc(-c5scnc5C)cc4)C(C)(C)C)CC3)nc(N3CCC(F)(F)CC3)nc2cc1OCCCN1CCCC1` [Compound 10, (2S,4R)-1-((S)-2-(12-(4-(4-((2-(4,4-difluoropiperidin-1-yl)-6-methoxy-7-(3-(pyrrolidin-1-yl)propoxy)quinazolin-4-yl)amino)piperidin-1-yl)butanamido)dodecanamido)-3,3-dimethylbutanoyl)-4-hydroxy-N-(4-(4-methylthiazol-5-yl)benzyl)pyrrolidine-2-carboxamide]?
mRNA levels of G9a (G9a mRNA): did not significantly alter; inhibition of EZH2 (EZH2 [1]): moderately inhibited; inhibition of SET7/9 (SET7/9): moderately inhibited; EZH2 degradation (EZH2 [2]): cannot induce the degradation; cell viability of normal prostate cells (PNT2 cells): does not affect the cell viability; inhibition of PRMT7 (PRMT7): moderately inhibited; inhibition of 22Rv1 cell colony formation (22Rv1 cells): able to inhibit; Cmax ([3]; IP, 50 mg/kg, plasma, HCl salt form): 27 ± 0.6 µM; plasma exposure levels maintained up to 8 h ([3]; IP, 50 mg/kg, up to 8 h): > 5 µM; clinical signs in the PK study ([3]; single IP 50 mg/kg): no clinical signs were observed; tolerability in the PK study ([3]; single IP 50 mg/kg): well tolerated
